Measured values of several laboratories.
Target: Mitogen-activated protein kinase kinase kinase 7 (MAP3K7, Homo sapiens, UniProt O43318)
One construct used (O43318 1-606): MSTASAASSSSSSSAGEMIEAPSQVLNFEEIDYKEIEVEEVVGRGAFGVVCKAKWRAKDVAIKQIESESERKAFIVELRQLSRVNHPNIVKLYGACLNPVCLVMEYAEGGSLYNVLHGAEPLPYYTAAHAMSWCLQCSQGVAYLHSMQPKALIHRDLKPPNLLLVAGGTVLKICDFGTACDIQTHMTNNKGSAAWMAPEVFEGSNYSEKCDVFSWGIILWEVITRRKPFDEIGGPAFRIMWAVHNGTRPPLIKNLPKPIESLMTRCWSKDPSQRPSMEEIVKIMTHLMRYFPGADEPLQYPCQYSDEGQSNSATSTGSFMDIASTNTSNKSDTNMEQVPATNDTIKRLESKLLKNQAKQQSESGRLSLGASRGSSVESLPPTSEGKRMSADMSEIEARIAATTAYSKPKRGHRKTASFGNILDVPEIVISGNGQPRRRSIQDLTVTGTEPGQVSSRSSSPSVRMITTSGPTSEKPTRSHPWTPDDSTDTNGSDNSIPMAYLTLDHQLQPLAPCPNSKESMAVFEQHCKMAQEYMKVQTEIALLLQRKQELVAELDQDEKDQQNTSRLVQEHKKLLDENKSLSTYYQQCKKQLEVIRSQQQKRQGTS

| Compound | observed | method | tested at | remaining binding |
| --- | --- | --- | --- | --- |
| CC(=O)N1CCC(c2ccc(C(=O)NC3=NCCN3)cc2C(F)(F)F)CC1 | cell-free assay | competition with immobilised ligand | 1 µM | 100% |
| CNC(=O)[C@@H]1CC[C@@H](n2c(-c3ccc4cnccc4c3)nc3ccc(C(=O)NCc4cccc(C(N)=O)c4)cc32)C1 | binding | competition with immobilised ligand | 1 µM | 100% |
| C[C@H]1CCN(c2nccc(-c3cnn4ncccc34)n2)C1 | binding | – | 1 µM | 71% |
| CCN1CCN(Cc2ccc(C(=O)Nc3ccc(C)c(Oc4ccc5c(c4)CC(=O)N5)c3)cc2C(F)(F)F)CC1 | binding | competition with immobilised ligand | 1 µM | 7.6% |
| CC1=C(C#N)[C@@H](c2ccc3[nH]nc(C)c3c2)C(C#N)=C(c2ccc(Cl)cc2)N1 | cell-free assay | competition with immobilised ligand | 1 µM | 100% |
| O=C(Nc1c[nH]nc1C(=O)NC1CCNCC1)c1cc(F)cc(F)c1 | binding | competition with immobilised ligand | 1 µM | 83% |
| COc1cnc(Nc2cccc(S(N)(=O)=O)c2)nc1N1CCN(c2ccccc2)CC1 | binding | competition with immobilised ligand | 1 µM | 85% |
| Cc1cnc(Nc2ccc(C(=O)N3CCC(N4CCCC4)CC3)cc2)nc1-c1cc2ccccc2s1 | binding | competition with immobilised ligand | 1 µM | 7.3% |
| O=C(NCc1ncc(C(F)(F)F)cc1Cl)c1ccc2c(c1)C1(CCS(=O)(=O)CC1)[C@H](C1CC1)N2S(=O)(=O)c1ccc(F)cc1 | cell-free assay | competition with immobilised ligand | 1 µM | 80% |
| C=CC(=O)N1CCC(C(=O)NCC(=O)N2CCN(c3nc(-c4cnc(N)nc4C(F)F)nc(N4CCOCC4)n3)CC2)CC1 | binding | competition with immobilised ligand | 1 µM | 100% |
| CN(CCCC(F)(F)F)c1nccc(-c2cnn3ncccc23)n1 | binding | – | 1 µM | 85% |
| O=C(c1ccc(Nc2nccc(-c3cc4ccccc4s3)n2)cc1)N1CCC(N2CCCC2)CC1 | binding | competition with immobilised ligand | 1 µM | 7.2% |
| O=C(NS(=O)(=O)c1ccc(NCC2CCOCC2)c([N+](=O)[O-])c1)c1ccc(N2CCN(Cc3ccc(C(F)(F)F)cc3-c3ccc(Cl)cc3)CC2)cc1Oc1cnc2[nH]ccc2c1 | cell-free assay | competition with immobilised ligand | 1 µM | 100% |
| CN(c1nccc(-c2cnn3ncccc23)n1)C1CC1 | binding | – | 1 µM | 82% |
| O=C(c1ccc(Nc2ncc(Cl)c(-c3ccc(Cl)s3)n2)cc1)N1CCC(N2CCCC2)CC1 | binding | competition with immobilised ligand | 1 µM | 0% |
| Cc1noc([C@H]2C[C@@H](c3ccc(C(F)(F)F)cc3)CN(C(=O)N3CCS(=O)(=O)C3)C2)n1 | cell-free assay | competition with immobilised ligand | 1 µM | 100% |
| CN(C)c1nccc(-c2cnc3ncccn23)n1 | binding | – | 1 µM | 36% |
| COc1ncc2cc3ccccc3nc2c1C#N | cell-free assay | competition with immobilised ligand | 5 µM | 92% |
| Cc1c(NC(=O)c2cc(C(N)=O)nc3cc(F)ccc23)c(C(F)(F)F)nn1Cc1ccc(C#N)cc1 | cell-free assay | competition with immobilised ligand | 1 µM | 68% |
| COc1ccnn2ncc(-c3ccnc(N(C)C)n3)c12 | binding | – | 1 µM | 75% |
| COc1cc(-c2cn(C3CCc4ccccc4N(CC(F)(F)F)C3=O)nn2)ccc1-n1ccc(C)n1 (stereo not shown) | cell-free assay | competition with immobilised ligand | 1 µM | 86% |
| CN(C)c1nccc(-c2cnn3ncccc23)n1 | binding | – | 1 µM | 97% |
